Drawing on ChEMBL document CHEMBL1147212, “Quinone reductase induction activity of methoxylated analogues of resveratrol” (2007), this text covers viability, Activity and fold induction for 27 molecules.

Activity calls are given as the source filed them. The calls are words filed in the database; no cut-off is given here.

Assay [1] in a line: Cytotoxicity against mouse Hepa 1c1c7 cells assessed as cell viability at 1 uM after 24 hrs by MTT assay. In kind it is functional. The following applies: Hepa-1c1c7, 24 h, read-out: Activity. The procedure, abridged: (§1)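 Hepa 1c1c7 murine hepatoma cells exposed for 24 h to compound from DMSO stock, serially diluted to final […], with DMSO ≤1% final. MTT then added for 3 h, cells lysed, and formazan read at 590 nm. Blank-subtracted absorbance expressed as % of untreated control wells. Mean of at least three independent determinations.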

Assay [2] concerns Hepa 1c1c7. As to the kind of experiment: Induction of quinone reductase activity in mouse Hepa 1c1c7 cells at 1 uM after 24 hrs relative to control. In kind it is cell-based. A digest of the protocol: (§2)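 Cells seeded at 10⁴/well and grown 24 h in α-MEM with 10% FCS, 5% CO₂, 37 °C. They were then exposed 24 h to compound (DMSO ≤0.5% final), using the same concentration as the viability test. Lysis used digitonin/EDTA. MTT-coupled menadione reduction mix was added (Tris pH 7.4, FAD, G6P, NADP, G6PDH). Reaction stopped after 5 min with dicoumarol and read at 590 nm. Result is blank-corrected treated/control (0.5% DMSO) ratio, mean ± SD, n = 3. Lines 12-14 used the c1 mutant, which lacks CYP1A1-dependent AHH activity.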

Assay [3] is described as follows: ABTS radical scavenging activity assessed as trolox equivalent antioxidant capacity. In kind it is functional. A digest of the protocol: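 ABTS radical cation diluted in PBS pH 7.4 to absorbance 0.700 (±0.02) at 734 nm, 25 °C. Compound added from ethanol stock. Absorbance decrease read at 1, 3 and 5 min. Percent reduction at 5 min plotted against concentration ([…] as printed); slope divided by Trolox slope gives TEAC. Run at least three times on separate occasions.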

Assay [4] relates to Hepa 1c1c7. As to the kind of experiment: Induction of quinone reductase activity in mouse Hepa 1c1c7 cells at 5 uM after 24 hrs relative to control. In kind it is cell-based. The procedure, abridged:
as §2

Assay [5] in a line: Cytotoxicity against mouse Hepa 1c1c7 cells assessed as cell viability at 5 uM after 24 hrs by MTT assay. The conditions noted are these: Hepa-1c1c7, 24 h, read-out: Activity. It counts as functional. The procedure, abridged:
as §1
In general terms: Tetrazolium assays rely on reduction of a dye to a coloured formazan, in cell work by metabolically active cells.

Assay [6] in a line: Cytotoxicity against mouse Hepa 1c1c7 cells assessed as cell viability at 12.5 uM after 24 hrs by MTT assay. It counts as functional. The following applies: Hepa-1c1c7, 24 h, read-out: Activity. The procedure, abridged:
as §1

Assay [7] concerns Hepa 1c1c7. As to the kind of experiment: Induction of quinone reductase activity in mouse Hepa 1c1c7 cells at 12.5 uM after 24 hrs relative to control. It counts as cell-based. A digest of the protocol: as §2
Assay [8] deals with Hepa 1c1c7c1. As to the kind of experiment: Induction of quinone reductase in mouse mutant Hepa 1c1c7c1 cells at 12.5 uM after 24 hrs relative to control. It counts as cell-based. A digest of the protocol:
as §2

Assay [9] is described as follows: Cytotoxicity against mouse Hepa 1c1c7 cells assessed as cell viability at 6.3 uM after 24 hrs by MTT assay. In kind it is functional. The conditions noted are these: Hepa-1c1c7, 24 h, read-out: Activity. A digest of the protocol: as §1
In assay [10] the test system is Hepa 1c1c7. As to the kind of experiment: Induction of quinone reductase activity in mouse Hepa 1c1c7 cells at 6.3 uM after 24 hrs relative to control. In kind it is cell-based. A digest of the protocol: as §2
Assay [11] has as its system Hepa 1c1c7. As to the kind of experiment: Induction of quinone reductase activity in mouse Hepa 1c1c7 cells at 25 uM after 24 hrs relative to control. It counts as cell-based. A digest of the protocol: as §2
Assay [12] in a line: Cytotoxicity against mouse Hepa 1c1c7 cells assessed as cell viability at 25 uM after 24 hrs by MTT assay. In kind it is functional. The conditions noted are these: Hepa-1c1c7, 24 h, read-out: Activity. The procedure, abridged:
as §1

Assay [13] has as its system Hepa 1c1c7c1. The assay is described as follows: Induction of quinone reductase activity in mouse mutant Hepa 1c1c7c1 cells assessed as concentration required to double the enzyme activity. It counts as cell-based. The procedure, abridged:
(§3)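 Hepa 1c1c7 wild-type or AHH-deficient c1 mutant cells, 10⁴ per well, grown for 24 h in α-MEM with 10% FCS at 37 °C and 5% CO₂, then exposed to compound from DMSO stock (final DMSO ≤0.5%) for 24 h. Cells were digitonin/EDTA-lysed and given an NADP/G6P-regenerating mix with FAD, MTT and menadione for 5 min. The reaction was stopped with dicoumarol and read at 590 nm; CD is the concentration doubling QR activity versus the DMSO control.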

For assay [14], the system named is Hepa 1c1c7. The assay is described as follows: Induction of quinone reductase activity in mouse Hepa 1c1c7 cells assessed as concentration required to double the enzyme activity. In kind it is cell-based. A digest of the protocol:
as §3

Take `COc1ccc(/C=C\c2ccc(OC)cc2OC)cc1`: the viability at 1 µM in [1] came out at 85%. In addition, the Activity in the assay on Hepa 1c1c7 [2] is less than 1.

As to `COc1ccc(/C=C\c2ccc(OC)c(O)c2)cc1`, the Activity was 1.11 in assay [3] and less than 1 in the assay with Hepa 1c1c7 [4]. Moreover, the viability at 5 µM in [5] came to 75%.

With `COc1ccc(/C=C/c2cc(OC)cc(OC)c2)cc1` [TRISMETHOXYRESVERATROL], in assay [1], the viability at 1 µM is 94%. This molecule had an Activity in the assay on Hepa 1c1c7 [2] of less than 1.

As to `COc1ccc(/C=C\c2cc(O)cc(O)c2)cc1`, in assay [6], the viability at 12.5 µM turned out to be 96%. Further, the Activity in assay [3] was determined as 1.86; in the assay with Hepa 1c1c7 [7] it was 1.04.

On to `COc1ccc(/C=C/c2ccc(OC)c(OC)c2)cc1`, for which, in assay [1], the viability at 1 µM amounted to 100%. The molecule also returned an Activity in the assay with Hepa 1c1c7 [2] of less than 1.

Consider `COc1ccc(/C=C/c2ccc(OC)c(O)c2)cc1`, for which the viability at 12.5 µM in assay [6] is 77%. Further, the Activity stood at 1.29 in [3] and 1.33 with Hepa 1c1c7 [7].

On to `COc1ccc(/C=C\c2ccc(OC)c(OC)c2)cc1` [7Z-3,4,4'-TRIMETHOXYSTILBENE], for which, in [1], the viability at 1 µM worked out at 86%. Moreover, in the assay on Hepa 1c1c7 [2], the Activity was less than 1.

Consider `COc1ccc(/C=C\c2ccccc2OC)cc1`, for which, in assay [1], the viability at 1 µM turned out to be 56%. The Activity in the assay on Hepa 1c1c7 [2] is less than 1.

In the case of `COc1ccc(/C=C/c2cccc(O)c2)cc1`, the viability at 12.5 µM in [6] turned out to be 81%. Further, the Activity stood at 1.11 in [3] and 1.08 in the assay with Hepa 1c1c7 [7].

On to `COc1ccc(/C=C\c2cccc(OC)c2)cc1`, for which, in [1], the viability at 1 µM was 92%. In addition, in the assay with Hepa 1c1c7 [2], the Activity was less than 1.

Regarding `COc1ccccc1/C=C/c1ccccc1OC`, the viability at 12.5 µM in [6] stood at 82%. The same molecule showed a fold induction with Hepa 1c1c7c1 [8] of less than 1. In the assay on Hepa 1c1c7 [7], this molecule gave an Activity of 1.81.

For the molecule `COc1ccc(/C=C/c2c(OC)cccc2OC)cc1`, in assay [6], the viability at 12.5 µM stood at 90%. Moreover, the Activity with Hepa 1c1c7c1 [8] is 1.05 µM; with Hepa 1c1c7 [7] it was 1.92.

`COc1ccc(/C=C/c2cc(OC)c(OC)c(OC)c2)cc1`: the viability at 1 µM in assay [1] worked out at 86%. In addition, in the assay with Hepa 1c1c7 [2], the Activity was less than 1.

Take `COc1ccc(/C=C\c2cccc(O)c2)cc1`: the Activity in assay [3] was 1.04; in the assay with Hepa 1c1c7 [4] it was less than 1. The viability at 5 µM in assay [5] stood at 90%.

In the case of `COc1ccc(/C=C/c2ccccc2OC)cc1`, the viability at 12.5 µM in assay [6] was 58%. For the same molecule, the fold induction in the assay on Hepa 1c1c7c1 [8] was 1.14. In addition, the values for the Activity in the assay on Hepa 1c1c7 [7] and in the assay with Hepa 1c1c7 [10] were 2.04 and 1.8, respectively. Further, in [9], the viability at 6.3 µM stood at 73%.

For the molecule `COc1ccc(/C=C/c2ccc(OC)cc2OC)cc1`, the viability at 12.5 µM in [6] came to 58%. For the same molecule, in the assay on Hepa 1c1c7 [7], the Activity was determined as 1.18.

In the case of `COc1ccc(/C=C/c2ccc(OC)cc2)cc1`, the viability at 12.5 µM in [6] was found to be 67%. For the same molecule, the Activity in the assay with Hepa 1c1c7 [7] was 1.14.

Consider `COc1ccc(/C=C\c2cc(OC)c(OC)c(OC)c2)cc1`, for which the viability at 1 µM in assay [1] is 88%. The molecule further came in with an Activity in the assay on Hepa 1c1c7 [2] of less than 1.

For `Oc1ccc(/C=C/c2cc(O)cc(O)c2)cc1` [RESVERATROL], the viability at 12.5 µM in assay [6] turned out to be 80%. The Activity is 2.74 in assay [3], 1.5 in the assay with Hepa 1c1c7 [11] and 1.24 with Hepa 1c1c7 [7]. Besides, the fold induction in the assay with Hepa 1c1c7c1 [8] worked out at 1.16. Moreover, the viability at 25 µM in assay [12] worked out at 55%.

As for `COc1ccc(/C=C/c2cccc(OC)c2)cc1`, in [6], the viability at 12.5 µM was determined as 90%. Also, in the assay with Hepa 1c1c7c1 [8], the fold induction is less than 1. In addition, the Activity in the assay with Hepa 1c1c7 [7] worked out at 1.44.

For the molecule `O=c1cc(-c2ccccc2)oc2ccc3ccccc3c12`, the outcome with Hepa 1c1c7c1 [13] was inactive. The Activity in the assay on Hepa 1c1c7 [14] came out at 0.028 µM.

In the case of `Oc1cc(O)cc(/C=C/c2ccccc2)c1` [PINOSYLVIN], the viability at 12.5 µM in assay [6] turned out to be 61%. For the same molecule, the Activity in assay [3] came out at 2.04; in the assay on Hepa 1c1c7 [7] it was 1.07.

Consider `COc1ccc(/C=C\c2ccc(OC)cc2)cc1`, for which the viability at 12.5 µM in [6] was 64%. The molecule further registered an Activity with Hepa 1c1c7 [7] of 1.06.

Take `COc1ccc(/C=C/c2cc(O)cc(O)c2)cc1` [RESVERATROL 4'-METHYL ETHER]: in assay [6], the viability at 12.5 µM came to 87%. Besides, the Activity in assay [3] was 2.49; in the assay on Hepa 1c1c7 [7], 1.14.

With `COc1ccc(/C=C/c2ccccc2O)cc1` [2-hydroxy-4'-methoxystilbene], the viability at 12.5 µM in assay [6] was 80%. The molecule further came in with an Activity in the assay on Hepa 1c1c7 [7] of 1.13.

For `C[S+]([O-])CCCCN=C=S` (stereo unspecified), the Activity in the assay on Hepa 1c1c7c1 [13] turned out to be 0.28 µM; with Hepa 1c1c7 [14], 0.26 µM.

Turning to `COc1ccc(/C=C\c2cc(OC)cc(OC)c2)cc1` [8Z-3,4',5-TRIMETHOXYSTILBENE], the viability at 1 µM in assay [1] came to 82%. In the assay with Hepa 1c1c7 [2], this molecule registered an Activity of less than 1.

For orientation: fold induction means the signal under treatment as a multiple of the control signal.
